MrgX1 PAM: positive allosteric modulators of MrgX1, primary screen, HEK293 cells, Fluo-4 calcium flux | Mas-related G-protein coupled receptor member X1 (Homo sapiens), Q96LB2 | FDSS; active compounds read high | B-score at 10 µM | hit rate 0.63% among 310,000;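 active = plate-corrected calcium response at least 3 library SD above typical, normal starting fluorescence, not activating the receptor alone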;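 also: compound read alongside a low EC10 to EC30 dose of BAM8-22 agonist; peak minus trough fluorescence over baseline measured at the second addition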
Target sequence (Q96LB2 whole entry, looked up): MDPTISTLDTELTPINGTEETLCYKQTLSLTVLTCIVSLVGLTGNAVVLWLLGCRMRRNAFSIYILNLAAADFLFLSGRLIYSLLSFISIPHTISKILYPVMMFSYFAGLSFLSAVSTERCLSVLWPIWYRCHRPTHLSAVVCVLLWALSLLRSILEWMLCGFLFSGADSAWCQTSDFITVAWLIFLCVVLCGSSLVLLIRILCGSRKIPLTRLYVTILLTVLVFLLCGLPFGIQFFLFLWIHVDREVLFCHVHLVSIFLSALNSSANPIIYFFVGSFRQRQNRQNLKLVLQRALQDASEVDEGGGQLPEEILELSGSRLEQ
MrgX1 ag: agonists of human MrgX1 receptor, primary screen, HEK293 cells, Fluo-4 calcium flux. Mas-related G-protein coupled receptor member X1 (Homo sapiens), Q96LB2. Fluo-4 calcium fluorescence, agonist mode; active compounds read high. B-score at 10 µM. hit rate 0.44% among 310,000;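 active = calcium response B-score plate-corrected fluorescence ratio at least 3 library SD, with starting fluorescence B-score inside 5 SD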
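times = overnight plating, then 30 min 37 °C plus 30 min room-temperature dye loading | assay system = stable human MrgX1 HEK293 cell line | input = fifteen thousand cells per well | signal = kinetic calcium dye fluorescence, Fluo-4 NW | dosing = compound delivered in addition one of three | read-out = B-scored fluorescence response ratio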
RGS4 pot: RGS4 potentiators or activators, primary screen, cell-based, HEK293 M3R inducible RGS4, calcium flux; carbachol calcium flux Fluo4; active compounds read low; B-score at 10 µM; hit rate 0.92% among 310,000; AID 463111, 2010;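 active = B-score of the integrated calcium signal more than 4 SD below the library mean, with starting fluorescence not abnormally high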;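 also: negative B-score means reduced calcium response which marks RGS4 activation or potentiation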
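test system = HEK293 cells with stable M3R and inducible RGS4 | schedule = recording 10 s baseline at 1 Hz, 100 s post-agonist | technique = Fluo4-AM (2 µM) calcium-flux fluorescence, kinetic read | measure = Agonist-evoked peak-minus-minimum fluorescence over baseline, integrated ratio, B score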
MrgX1 antagonist: antagonists of human MrgX1 receptor, primary screen, HEK293 cells, Fluo-4 calcium flux. hit rate 1.3% among 310,000. Mas-related G-protein coupled receptor member X1 (Homo sapiens), Q96LB2. B-score at 10 µM. BAM8-22 antagonism; active compounds read low. AID 588676, 2011;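 active = calcium-response B-score plate-corrected more than 3 library SD below zero, starting fluorescence within 5 deviations, no agonist response on first addition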;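 also: peak minus trough fluorescence over baseline after final BAM8-22 challenge near maximal dose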
RGS4 block: RGS4 inhibitors, primary screen, cell-based, HEK293 M3R inducible RGS4, calcium flux | AID 463165, 2010 | Fluo-4 calcium flux; active compounds read high; triggered by carbachol at its EC20 | B-score at 10 µM | hit rate 0.45% among 310,000;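 active = B-score, a plate-corrected calcium signal, over three deviations above library mean, with baseline fluorescence within five deviations of library mean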;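 also: RGS4 expression induced by doxycycline in cells with stable M3 receptor; B-score is computed from the integrated fluorescence ratio over baseline after carbachol; higher B-score means a larger calcium signal and so more RGS4 inhibition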
Target sequence (P49798 whole entry, looked up): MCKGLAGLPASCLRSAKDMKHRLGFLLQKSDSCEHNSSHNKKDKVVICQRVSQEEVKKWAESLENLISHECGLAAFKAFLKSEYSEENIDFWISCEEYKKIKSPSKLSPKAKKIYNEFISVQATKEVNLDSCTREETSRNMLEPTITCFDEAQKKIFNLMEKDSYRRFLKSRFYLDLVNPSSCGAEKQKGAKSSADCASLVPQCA
Numbers without * were called inactive; i = inactive; · = no result shown. Sampled rows, rich in hits. Any-hit rate of the full collection: about 3.5%.

SMILES	MrgX1 PAM	MrgX1 ag	RGS4 pot	MrgX1 antagonist	RGS4 block
O=C(c1ccc(Cl)cc1)C(CN1CCCCC1)c1ccccc1 (configuration not stated)	i	i	-8.33*	i	i
Cc1csc2c(SCC(=O)NNC(=O)C(Cl)Cl)ncnc12	i	i	i	i	i
O=C1c2cccc3c([N+](=O)[O-])ccc(c23)C(=O)N1c1ccccn1	i	i	-7.78*	i	i
O=C(OCCOCCN=C1NS(=O)(=O)c2ccccc21)c1ccccc1Br	i	i	i	i	i
Cc1sc(N)nc1-c1ccc(Oc2ccccc2)cc1	i	i	i	i	i
O=C(/C=C/c1ccccc1)c1cc(Br)ccc(=O)c1O	11.4*	i	i	i	i
O=C(CNC(=O)OCc1ccccc1)Oc1ccc2ccc(=O)oc2c1	i	i	i	i	i
COc1cc2c(cc1OC)CN(C(=O)CN1CCN(S(=O)(=O)c3ccccc3Br)CC1)CC2	i	i	i	i	i
CC1(C)CC(=O)C(C(c2ccc(Br)cc2)C2C(=O)CC(C)(C)CC2=O)C(=O)C1	i	41*	i	i	i
COC(=O)c1ccccc1NC(=O)NCc1c(C)nn(C)c1C	i	i	i	i	i
C(#Cc1ccccc1)C[N+]1(CC#Cc2ccccc2)CCCC1	i	i	-8.05*	i	i
O=C(O)c1ccccc1-n1c(-c2ccccc2)cc2c1CCCC2=O	i	i	i	i	i
Oc1ccc2ccccc2c1CN1CCN(C/C=C/c2ccccc2)CC1	i	i	-7.82*	i	i
COc1ccc(-c2csc(N(Cc3ccco3)C(=O)c3cccs3)n2)cc1	i	i	i	-4.82*	i
CC1CCCCN1CC(=O)NC(c1ccccc1)c1ccccc1 (configuration not stated)	i	i	-7.26*	i	i
O=c1c2ccccc2nc(/C=C/c2cccc([N+](=O)[O-])c2)n1CCCO	7.21*	i	i	i	i
CCn1c(C)nc2cc(C(=O)NNC(=O)Nc3cccc(Cl)c3)ccc21	i	i	i	-6.31*	i
C=C(C)COc1ccc(-c2ncnc(C(F)(F)F)c2-c2ccc(OC)cc2)c(O)c1	i	i	-7.08*	i	i
CCCCn1nc(C(=O)Oc2ccc3c(C)cc(=O)oc3c2)c2ccccc2c1=O	i	i	i	-6.6*	i
CCN1CCN(c2ncnc3scc(-c4ccc(C)cc4)c23)CC1	i	i	i	i	i
Cc1nn(-c2ccccc2)c(N2CCCC2)c1/C=N/NC(=O)c1ccccc1O	i	i	i	-7.18*	i
CC(C)[C@@H]1CC[C@@H](C)C[C@H]1OC(=O)C[n+]1cc(-c2ccc(Cl)cc2)n2c1CCCCC2	i	i	i	-7.43*	i
COc1ccc(C2=NC(C)(C)Cc3cc(OC)c(OC)cc32)cc1	i	i	i	i	i
CC(Oc1ccc(Cl)cc1)C(=O)N/N=C/c1ccsc1 (configuration not stated)	i	i	i	i	i
Cc1nn(Cc2ccccc2Cl)c(C)c1NC(=O)CCCn1nc([N+](=O)[O-])c(Cl)c1C	i	i	i	i	i
SMILES	MrgX1 PAM	MrgX1 ag	RGS4 pot	MrgX1 antagonist	RGS4 block
CC(=O)c1ccc(-n2cc(-c3ccc(C(C)(C)C)cc3)[n+]3c2SCCC3)cc1	i	i	-9.63*	i	i
Cc1cc2cccc(C)c2nc1SCC(=O)NNC(=O)c1ccco1	11.8*	i	i	i	i
Cc1ccccc1CNC(=O)C(=O)Nc1nccs1	i	i	i	i	i
CCCNc1c(NC(=O)C2CCC(C)CC2)c(=O)oc2ccccc12 (configuration not stated)	i	i	i	i	i
Cc1ccc(S(=O)(=O)Nc2ccc(C(=O)NCCCN3CCOCC3)cc2)cc1[N+](=O)[O-]	i	i	i	i	i
Cc1ccc(OCc2nc(-c3ccccc3)no2)cc1	i	i	i	i	i
CCc1nc(Nc2ccc3c(c2)OCCO3)c2oc3ccccc3c2n1	i	i	-7.3*	i	i
CCCN(C(=O)COC(=O)C12CCC(=O)N1c1ccccc1S2)c1c(N)n(Cc2ccccc2)c(=O)[nH]c1=O (configuration not stated)	i	i	i	i	i
CSc1ccccc1NC(=O)CN1CCCCC1C (configuration not stated)	i	i	i	i	i
COc1cccc(/C=C/C(=O)NCc2ccc3c(c2)OCO3)c1	i	i	i	i	i
O=C(NCc1nnc(SCC(=O)N2CCCCCC2)o1)c1ccccc1F	i	i	i	i	i
Cc1ccc2nc(C)/c(=N\O)c(C)nc2c1	9.99*	i	i	i	i
Cc1ccc2nc(N3CCN(c4cccc(C)c4C)CC3)c3nnnn3c2c1	i	i	i	i	i
C#CCOCCOCCOCCNc1nc(N2CCN(C(=O)CCCCCCCCCCNC(=O)Cn3cc(CCCCCN)nn3)CC2)nc(N2CCN(C(=O)CCCCCCCCCCNC(=O)[C@H](CO)n3cc(CCCCCN)nn3)CC2)n1	i	i	·	i	·
CN(C)CCC(Oc1ccccc1OCc1ccccc1)c1ccccc1 (configuration not stated)	i	i	i	i	i
CCN(CCO)c1nc(N2CCCCC2)c2cnn(C)c2n1	i	i	i	i	i
Cc1ccc(S(=O)(=O)N2[C@@H](c3ccccc3)C(C(=O)O)=CC[C@H]2c2cccc(Cl)c2)cc1	7.39*	i	·	i	·
CC(=O)c1cc(NC(=O)c2ccc(Cl)cc2)c(=O)oc1/C=C/N(C)C	i	37.6*	i	i	i
COc1ccc(CN2CCNC(=O)C2CC(=O)NCCCC2CCCC2)c(F)c1 (configuration not stated)	i	i	i	i	i
CCC1CCCCN1CCCNS(=O)(=O)c1ccc2c(c1)oc(=O)n2C (configuration not stated)	17.6*	i	i	i	i
OCCOCCn1c(C(CO)Nc2nc(-c3ccc(F)cc3)cs2)nc2ccccc21 (configuration not stated)	i	i	i	i	i

Screens as filed in PubChem.
